# ChEMBL document CHEMBL1136549, “Novel antifungal beta-amino acids: synthesis and activity against Candida albicans” (Bioorg Med Chem Lett, 2003)
# Test system: Candida albicans
# Test: In vitro inhibitory activity against Candida albicans
# Assay type: functional, organism-based
# Conditions: not given
# Method in brief: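 Microbroth dilution; C. albicans ATCC 36082, inoculum 10³ cfu/mL in YNB medium (yeast-nitrogen base 6.7 g/L, glucose 10 g/L, pH 7). Incubated 24 h at 37 °C; growth read photo-/nephelometrically at 360 nm; IC₅₀ determined.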
row,SMILES,IC50 [mg/L]
1,C=C1C[C@@H](N)[C@@H](C(=O)O)C1.Cl,128
2,Cl.Cl.NC1C[C@H](N)[C@H](C(=O)O)C1 (mixture of isomers),64
3,C=C1CC[C@H](N)[C@H](C(=O)O)C1.Cl,> 256
4,Cl.N[C@H]1CCC[C@H]1P(=O)(O)O,> 256
5,C=C1C[C@H](NCC)[C@H](C(=O)O)C1,128
6,C=C1C[C@H](N)[C@H](c2nnn[nH]2)C1.Cl,128
7,CC1CC[C@@H](C(=O)O)[C@H]1N.Cl (some centres not stated),128
8,Cl.N[C@H]1CC(O)C[C@H]1C(=O)O (some centres not stated),128
9,C=C1C[C@H](C(=O)O)[C@@H](N)C1.Cl,128
10,C[C@]1(N)CCC[C@H]1C(=O)O.Cl,64
11,Cl.N[C@H]1C=CCO[C@H]1C(=O)O,64
12,C=CC1C[C@H](N)[C@H](C(=O)O)C1.Cl (some centres not stated),128
13,Cl.N[C@H]1CC=CC[C@H]1C(=O)O,128
14,C=C1C[C@@H](C(=O)O)[C@H]1N.Cl,> 256
15,Cl.N[C@H]1CC[C@H]1C(=O)O,128
16,C=C=C1C[C@H](N)[C@H](C(=O)O)C1.Cl,128
17,Cl.N[C@H]1CC(F)(F)C[C@H]1C(=O)O,128
18,CCCC(N)CC(=O)O.Cl (configuration not stated),> 256
19,C=C1C[C@H](N)[C@@H]1C(=O)O.Cl,> 256
20,Cl.N[C@H]1CCCC[C@H]1C(=O)O,128
21,Cl.N[C@H]1CCC[C@H]1S(=O)(=O)O,> 256
22,Cl.N[C@H]1CCS[C@H]1C(=O)O,> 256
23,CC1(C)C[C@H](N)[C@H](C(=O)O)C1.Cl,256
24,N[C@H]1CSC[C@H]1C(=O)O,64
25,"CC1CC[C@H](N)[C@@H]1C(=O)O.Cl (single isomer, unassigned; Diastereomer B)",16
26,Cl.Cl.N[C@H]1CCN[C@H]1C(=O)O,> 256
27,C=C1C[C@H](N)[C@H](C(=O)O)C1C.Cl (some centres not stated),128
28,C=C1C[C@@H](CO)[C@@H](N)C1,> 256
29,C=C1C[C@@H](C(=O)O)[C@@H](N)C1C.Cl (mixture of isomers),64
30,CCCC/C=C1/C[C@H](N)[C@H](C(=O)O)C1.Cl,128

# Same assay, conditions: Candida albicans; read-out: IC50
row,SMILES,IC50 [mg/L]
1,CC1C=C(C(=O)O)C(N)C1.Cl (configuration not stated),16
2,Cl.N[C@H]1C=CC[C@H]1C(=O)O,0.5
3,C=C1CC[C@@H](C(=O)O)[C@H]1N.Cl,32
4,C=C1C[C@H](N)[C@H](C(=O)N[C@H](CC(C)C)C(=O)O)C1.Cl,16
5,Cl.N[C@H]1CC2(C[C@H]1C(=O)O)OCCO2,32
6,CC1C[C@H](N)[C@H](C(=O)O)C1.Cl (mixture of isomers),4
7,C=C1C[C@H](N)[C@H](C(=O)NC)C1.Cl,32
8,C=C1C[C@H](N)[C@H](C(=O)NO)C1,32
9,C=C1C[C@H](NC(=O)OC(C)(C)C)[C@H](C(=O)O)C1,16
10,C=C1CC[C@@H](C(=O)O)[C@@H](N)C1.Cl,16
11,CC1=C[C@H](N)[C@H](C(=O)O)C1.Cl,8
12,N[C@H]1CCC[C@H]1C(F)(F)F,1
13,N[C@H]1COC[C@H]1C(=O)O,32
14,Cl.N[C@H]1C=CCC[C@H]1C(=O)O,0.03
15,C=C1C[C@H](NC(=O)[C@@H](N)CC(C)C)[C@H](C(=O)O)C1.Cl,2
16,C=C1CN[C@H](C(=O)O)C1.Cl,32
17,N[C@H]1CC2(CC2)C[C@H]1C(=O)O,32
18,Cl.N[C@H]1CCC[C@H]1C(=O)O,0.13
19,C=C1C[C@H](N)[C@H](C(=O)O)C1 [ICOFUNGIPEN],0.13
20,CC1CC[C@H](N)[C@@H]1C(=O)O.Cl (stereo in doubt),8
21,C=C1C[C@H](N)[C@H](C(=O)OC)C1.Cl,2
22,CC1=C[C@@H](C(=O)O)[C@@H](N)C1.Cl,32
